From ChEMBL document CHEMBL1125331, “6-Hydroxy-3-n-propyl-2,3,4,5-tetrahydro-1H-3-benzazepine and analogs: new centrally acting 5-HT1A receptor agonists” (J Med Chem, 1992) come the findings set out here.

SMILES strings stand for the structures. Where “and” joins values, the source holds several entries; their conditions need not be identical. Equal entries are not always repeated.

Test [1] concerns Rattus norvegicus. Briefly: Effect evaluated in vivo on 5-HTP accumulation in NE-rich hemispheres at a 3.1 dose uM/kg(sc). In kind it is functional. A digest of the protocol: (§1)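 Male Sprague-Dawley rats (200–300 g) were pretreated with reserpine 5 mg/kg sc 18 h beforehand. Test drug was given at neutral pH, 5 mL/kg. Aromatic amino acid decarboxylase was blocked with NSD 1015. 5-HTP in the dissected brain region was assayed by HPLC with electrochemical detection.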

For test [2], the system named is Rattus norvegicus. Briefly: Effect evaluated in vivo on 5-HTP accumulation in limbic system at a dose 50 umol/kg (s.c.). In kind it is functional. Summed up:
(§2)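 Male Sprague-Dawley rats (200–300 g) were pretreated with reserpine 5 mg/kg sc 18 h before. Test compound was given sc at 5 mL/kg in neutral solution. 5-HT synthesis rate was indexed by […] 5-HTP accumulation after decarboxylase inhibition with NSD 1015, measured by HPLC-electrochemical detection. Dose-response used 4–6 dose levels, n = 4.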

In test [3] the test system is Rattus norvegicus. Description: Effect evaluated in vivo on 5-HTP accumulation in NE-rich hemispheres at a 50 dose uM/kg(sc). Type of test: functional. A digest of the protocol:
as §1

In test [4] the test system is Rattus norvegicus. Briefly: Effect evaluated in vivo on 5-HTP accumulation in corpus striatum after subcutaneous administration. Type of test: functional. Summed up: as §1
For test [5], the system named is Rattus norvegicus. Description: Effect evaluated in vivo on 5-HTP accumulation in corpus striatum at ED50 umol/kg after subcutaneous administration. In kind it is functional. The conditions noted are these: sc. Summed up:
as §1

Test [6] relates to Rattus norvegicus. Briefly: Effect evaluated in vivo on 5-HTP accumulation in limbic system at a dose 12.5 umol/kg (s.c.). In kind it is functional. Summed up:
as §2

In test [7] the test system is Rattus norvegicus. Description: Effect evaluated in vivo on 5-HTP accumulation in limbic system at a dose 3.1 umol/kg (s.c.). Type of test: functional. A digest of the protocol: as §2
Test [8] relates to Rattus norvegicus. Description: Effect evaluated in vivo on 5-HTP accumulation in limbic system after subcutaneous administration. Type of test: functional. The conditions noted are these: sc. Summed up: as §1
For test [9], the system named is Rattus norvegicus. Briefly: Effect evaluated in vivo on 5-HTP accumulation in NE-rich hemispheres at ED50 umol/kg after subcutaneous administration. The conditions noted are these: sc. In kind it is functional. A digest of the protocol:
as §1

Test [10] concerns Rattus norvegicus. Briefly: The compound was tested in vivo for locomotor activity in rats at 0.2 umol/kg after subcutaneous administration.
Test [11] deals with Rattus norvegicus. Description: Effect evaluated in vivo on 5-HTP accumulation in corpus striatum at a dose 3.1 umol/kg (s.c.). In kind it is functional. A digest of the protocol: as §1
Test [12] concerns Rattus norvegicus. Briefly: Effect evaluated in vivo on 5-HTP accumulation in corpus striatum at a dose 50 umol/kg (s.c.). Type of test: functional. A digest of the protocol: as §1
Test [13] deals with Rattus norvegicus. Description: Effect evaluated in vivo on 5-HTP accumulation in NE-rich hemispheres at a 12.5 dose uM/kg(sc). Type of test: functional. Summed up:
as §1

The test system of test [14] is Rattus norvegicus. Briefly: Effect evaluated in vivo on 5-HTP accumulation in corpus striatum at a dose uM/kg(sc). In kind it is functional. A digest of the protocol:
as §1

In test [15] the test system is Rattus norvegicus. Description: The compound was tested in vivo for locomotor activity in rats at 50 umol/kg after subcutaneous administration. Type of test: functional. Summed up:
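Male Sprague-Dawley rats received reserpine 5 mg/kg sc in the neck 18 h before testing. Test compound was given sc in the neck (n = 4). Rats were placed singly in photocell motility meters immediately after dosing, and counts were accumulated over 30 min (tests 9 a.m.–1 p.m.). Gross behaviour, including 5-HT syndrome, was observed throughout.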

Test [16] addresses D(2) dopamine receptor (Rattus norvegicus, UniProt P61169). Briefly: Inhibitory activity against Dopamine receptor D2 in rats using [3H]spiperone as radioligand. Summed up:
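Rat striatal membranes in 50 mM potassium phosphate buffer pH 7.4 were incubated with 0.5 nM [3H]spiperone for 10 min at 37 °C. Specific binding was defined with 10 μM 6,7-ADTN.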

The subject of test [17] is Rattus norvegicus. Briefly: Effect evaluated in vivo on 5-HTP accumulation in NE-rich hemispheres at a dose uM/kg(sc). In kind it is functional. A digest of the protocol:
as §1

Test [18] concerns Rattus norvegicus. Description: Effect evaluated in vivo on 5-HTP accumulation in limbic system at a dose uM/kg(sc). In kind it is functional. A digest of the protocol:
as §2

Test [19] addresses T1, 5-hydroxytryptamine receptor 1A (Rattus norvegicus, UniProt P19327).
T1 sequence (P19327 whole entry): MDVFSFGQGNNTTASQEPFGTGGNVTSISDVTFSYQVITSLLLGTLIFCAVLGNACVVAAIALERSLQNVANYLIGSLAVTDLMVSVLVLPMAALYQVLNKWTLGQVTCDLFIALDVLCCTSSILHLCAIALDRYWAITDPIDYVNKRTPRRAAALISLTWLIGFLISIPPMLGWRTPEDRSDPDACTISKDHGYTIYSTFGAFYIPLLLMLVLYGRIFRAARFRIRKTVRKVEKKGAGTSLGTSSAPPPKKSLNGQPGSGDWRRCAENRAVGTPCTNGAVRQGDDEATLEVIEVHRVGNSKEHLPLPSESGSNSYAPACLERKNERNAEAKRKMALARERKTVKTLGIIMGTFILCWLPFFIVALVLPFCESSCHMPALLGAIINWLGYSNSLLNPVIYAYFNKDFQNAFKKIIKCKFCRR
Description: Inhibitory activity against 5-hydroxytryptamine 1A receptor in rats, using [3H]8-OH-DPAT as radioligand. Summed up:
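Rat whole-brain membranes (minus brainstem and cerebellum) in 50 mM Tris pH 8.0 with 120 mM NaCl, 4 mM CaCl2, 4 mM MgCl2 and 10 μM pargyline. Rapid filtration, then scintillation counting. Nonspecific binding defined with 10 μM 5-HT. IC50 by semi-log plot and linear regression.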

Test [20] relates to Rattus norvegicus. Briefly: Effect evaluated in vivo on DA synthesis in limbic system at ED50 umol/kg after subcutaneous administration. Type of test: functional. A digest of the protocol: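 Male Sprague-Dawley rats (200–300 g) pretreated with reserpine (5 mg/kg sc, 18 h before), then given the test drug sc; neutral solutions at 5 mL/kg. Dopa accumulation after decarboxylase inhibition with NSD 1015 indexes DA synthesis rate in limbic tissue, assayed by HPLC with electrochemical detection.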

Test [21] concerns Rattus norvegicus. Description: Effect evaluated in vivo on DA synthesis in limbic system at ED50 umol/kg after peroral administration. In kind it is functional. Summed up:
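Oral dosing in male Sprague-Dawley rats (200–300 g) pretreated with reserpine 5 mg/kg sc 18 h before. After decarboxylase inhibition with NSD 1015, brain 5-HTP or dopa accumulation (HPLC-electrochemical detection) indexed 5-HT synthesis, DA synthesis (limbic) or NE synthesis (hemispheres, mainly cortex).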

Test [22] concerns Rattus norvegicus. Briefly: Effect evaluated in vivo on 5-HT synthesis in limbic system at ED50 umol/kg after subcutaneous administration. The conditions noted are these: sc.

Chain of D(2) dopamine receptor (P61169 whole entry): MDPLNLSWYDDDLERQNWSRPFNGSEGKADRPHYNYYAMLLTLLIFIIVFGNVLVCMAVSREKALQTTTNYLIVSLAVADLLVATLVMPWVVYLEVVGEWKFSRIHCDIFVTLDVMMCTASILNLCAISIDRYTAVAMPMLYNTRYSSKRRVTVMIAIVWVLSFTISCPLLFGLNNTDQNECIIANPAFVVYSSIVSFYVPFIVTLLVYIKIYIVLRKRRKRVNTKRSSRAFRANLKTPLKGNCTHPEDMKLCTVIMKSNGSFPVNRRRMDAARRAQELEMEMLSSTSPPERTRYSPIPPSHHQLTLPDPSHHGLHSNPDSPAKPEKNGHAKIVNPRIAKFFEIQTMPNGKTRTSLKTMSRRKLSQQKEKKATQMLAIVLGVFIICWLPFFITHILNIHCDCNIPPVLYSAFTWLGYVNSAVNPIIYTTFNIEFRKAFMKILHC

`CN1CCc2cccc(O)c2CC1`: the Control in test [1] came out at 96%; in [2] it was 57%; in [3], 58%; in [4], 70%; in test [6], 72%; in [7], 106%. The Control in test [11] is reported as 104%; in test [12] it was 54%; in test [13] it was 73%. In addition, the ED50 was 11 µmol/kg in test [5], 10 µmol/kg in test [8] and 12 µmol/kg in test [9]. In [10], this molecule gave a Locomotor activity of 6.

As usually defined, the IC50 is the concentration needed to halve the response being measured. On to `CCCCN1CCc2cccc(O)c2CC1`, for which the Control in test [14] was determined as 111%; in test [17] it was 108%; in [18], 84%. The molecule further showed a Locomotor activity in [15] of 19. Further, the IC50 in test [16] came to 12000 nM; in test [19], 420 nM.

For the molecule `CCN1CCc2cccc(OC)c2CC1`, in test [15], the Locomotor activity amounted to 62. In addition, the Control in test [2] was 66%; in [3], 64%; in test [12], 66%. Further, the IC50 in [16] amounted to 2200 nM; in test [19], 210 nM.

Regarding `CCCN(CCC)C1CCc2cccc(O)c2C1` (centres undefined) [8-OH-DPAT], the ED50 in test [20] is 0.052 µM/kg and 0.063 µM/kg; in test [21], 3 µM/kg and 7.9 µM/kg and 7.6 µM/kg; in test [22], 0.052 µmol/kg. For the same molecule, the Locomotor activity in test [10] is listed as 66.
